Values after ≈ are worked out from the molar mass of the structure shown.
Tests used:
Klebsiella pneumoniae = assay: Antimicrobial activity against Klebsiella pneumoniae ATCC 13883 after 24 hrs by agar well diffusion method; assay type: functional
Summary of the method: (§1)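 Agar well diffusion. Inocula of 100 µL: bacteria 1 × 10^8 CFU/mL on nutrient agar, yeast 1 × 10^6 CFU/mL on Sabouraud dextrose agar, fungi 1 × 10^4 spore/mL on potato dextrose agar. 10 mm wells received 100 µL of compound at 100 mg/mL in DMSO. Bacteria incubated 24 h at 37 °C, fungi 48 h at 28 °C. Controls were DMSO, ciprofloxacin 50 µg/mL and ketoconazole 50 µg/mL. Inhibition zone diameter in mm, scored N.A. to ++++, average of triplicates.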

Candida albicans = assay: Antimicrobial activity against Candida albicans NRRL Y-477 after 48 hrs by agar well diffusion method; assay type: functional; summary of the method: as §1
Priestia megaterium = assay: Antimicrobial activity against Bacillus megaterium ATCC 9885 after 24 hrs by agar well diffusion method; assay type: functional; summary of the method: as §1
[1] = Antioxidant activity in rat erythrocytes assessed as inhibition of peroxyl radicals-induced hemolysis at 2 mM after 2 hrs; assay type: functional; details: Erythrocyte, read-out: INH
Summary of the method: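 Rat blood from cardiac puncture, heparinized. Erythrocytes were washed three times in 0.15 M NaCl. A 10% suspension in PBS pH 7.4 was mixed with an equal volume of 200 mM AAPH in PBS containing sample, then shaken at 37 °C for 2 h. Mixture diluted with 8 volumes of PBS and centrifuged; supernatant A540 compared with a water-lysed sample for complete hemolysis. L-ascorbic acid was the positive control. Mean ± SD.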

Bacillus subtilis = assay: Antimicrobial activity against Bacillus subtilis ATCC 6633 after 24 hrs by agar well diffusion method; assay type: functional; summary of the method: as §1
Pseudomonas aeruginosa = assay: Antimicrobial activity against Pseudomonas aeruginosa ATCC 27953 after 24 hrs by agar well diffusion method; assay type: functional; summary of the method: as §1
Escherichia coli = assay: Antimicrobial activity against Escherichia coli ATCC 25922 after 24 hrs by agar well diffusion method; assay type: functional; summary of the method: as §1
Aspergillus niger = assay: Antimicrobial activity against Aspergillus niger after 48 hrs by agar well diffusion method; assay type: functional; summary of the method: as §1
[2] = Cytotoxicity against mouse EAC cells assessed as cell viability using trypan blue staining after 2 hrs by hemocytometer analysis; assay type: functional, cell-based; details: Ehrlich
[3] = Antioxidant activity assessed as ABTS radical scavenging activity at 2 mM; assay type: functional
Summary of the method: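 ABTS (60 µM, 2 mL) was oxidized with MnO2 (25 mg/mL, 3 mL) in 0.1 M phosphate buffer pH 7, then centrifuged and filtered, with A734 adjusted to about 0.5. 50 µL of 2 mM compound in MeOH/phosphate buffer (1:1) was added. Colour loss expressed as % inhibition. L-ascorbic acid was the standard; blank and negative controls used MeOH/buffer.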

Staphylococcus aureus = assay: Antimicrobial activity against Staphylococcus aureus ATCC 29213 after 24 hrs by agar well diffusion method; assay type: functional; summary of the method: as §1

Structure (SMILES)	diameter of the inhibition zone (DIZ) (Klebsiella pneumoniae)	diameter of the inhibition zone (DIZ) (Candida albicans)	diameter of the inhibition zone (DIZ) (Priestia megaterium)	percent hemolysis at 2000 µM [1] [%]	diameter of the inhibition zone (DIZ) (Bacillus subtilis)	diameter of the inhibition zone (DIZ) (Pseudomonas aeruginosa)	diameter of the inhibition zone (DIZ) (Escherichia coli)	diameter of the inhibition zone (DIZ) (Aspergillus niger)	IC50 [2] [µg/mL]	inhibition [3] [%]	diameter of the inhibition zone (DIZ) (Staphylococcus aureus)
C/C(=N\NC(=O)/C(C#N)=C\c1cn(-c2ccccc2)nc1-c1cc2ccccc2o1)c1nc(-c2ccccc2)[nH]c1C	<=4 mm	<=4 mm	<=4 mm	5.55	<=4 mm	<=4 mm	<=4 mm	<=4 mm	125 (≈ 227 µM)	34.6	<=4 mm
O=c1[nH]cc(F)c(=O)[nH]1 [FLUOROURACIL]	–	–	–	–	–	–	–	–	1.5 (≈ 11.5 µM)	–	–
C/C(=N\N=C1\NC(=O)/C(=C/c2cn(-c3ccccc3)nc2-c2cc3ccccc3o2)S1)c1nc(-c2ccccc2)[nH]c1C	<=4 mm	<=4 mm	<=4 mm	1.5	<=4 mm	<=4 mm	<=4 mm	<=4 mm	125 (≈ 215 µM)	35.9	<=4 mm
CC(=O)N1CCN(c2ccc(OCC3COC(Cn4ccnc4)(c4ccc(Cl)cc4Cl)O3)cc2)CC1 (stereo not given) [KETOCONAZOLE]	<=4 mm	>=21 mm	<=4 mm	–	<=4 mm	<=4 mm	<=4 mm	>=21 mm	–	–	<=4 mm
CC1=NC(=N/N=C(\C)c2nc(-c3ccccc3)[nH]c2C)/S/C1=N\Nc1ccccc1	<=4 mm	<=4 mm	<=4 mm	6.4	<=4 mm	<=4 mm	<=4 mm	<=4 mm	20.2 (≈ 48.7 µM)	44.4	<=4 mm
C/C(=N\NC(=O)CC#N)c1nc(-c2ccccc2)[nH]c1C	<=4 mm	<=4 mm	<=4 mm	3.65	<=4 mm	<=4 mm	<=4 mm	<=4 mm	125 (≈ 445 µM)	48.2	<=4 mm
O=C1O[C@H]([C@@H](O)CO)C(O)=C1O [ASCORBIC ACID]	–	–	–	0.85	–	–	–	–	–	88.6	–

Source: ChEMBL document CHEMBL1770090, “Synthesis, antimicrobial, antioxidant, anti-hemolytic and cytotoxic evaluation of new imidazole-based heterocycles” (Eur J Med Chem, 2011)
